# According to PubChem BioAssay AID624467 (The Scripps Research Institute Molecular Screening Center, 2012):
# In all, about 360,000 compounds went through this assay and about 3,600 (1%) were called active. Many of the other results were omitted from the sample, so actives are more common in it than they were. A number with no mark means an inactive call.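 How the source made its calls: active means activation above the mean activation of all test compounds in the run plus 3 SD (cut at about 38% in these data); inactive means the rest.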
# Biological target: Trace amine-associated receptor 1 (Homo sapiens) (UniProt Q96RJ0)
# Assay: activators of TAAR1 calcium mobilization – Fluo-8 calcium fluorescence, CHO RD-HGA16 cells, primary screen (AID 624467)
# Details: CHO RD-HGA16 TAAR1, Fluo-8 calcium fluorescence; at 3 µM; active compounds read high; vehicle wells 0%, saturating PEA agonist 100%
# How it was run: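 Test system: RD-HGA16 (CHO) cells co-expressing Gα16 and hTAAR1; dosing: one-point dosing at 3 µM (nominal); timing: 17-24 h seeding, 75 min 37 °C dye, 30 min RT; signal: kinetic Fluo-8 calcium fluorescence; read-out basis: % activation relative to PEA EC100 response; controls: DMSO and PEA EC100; replicates: n 1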
# Chain of Trace amine-associated receptor 1 (Homo sapiens) (Q96RJ0 whole entry, looked up): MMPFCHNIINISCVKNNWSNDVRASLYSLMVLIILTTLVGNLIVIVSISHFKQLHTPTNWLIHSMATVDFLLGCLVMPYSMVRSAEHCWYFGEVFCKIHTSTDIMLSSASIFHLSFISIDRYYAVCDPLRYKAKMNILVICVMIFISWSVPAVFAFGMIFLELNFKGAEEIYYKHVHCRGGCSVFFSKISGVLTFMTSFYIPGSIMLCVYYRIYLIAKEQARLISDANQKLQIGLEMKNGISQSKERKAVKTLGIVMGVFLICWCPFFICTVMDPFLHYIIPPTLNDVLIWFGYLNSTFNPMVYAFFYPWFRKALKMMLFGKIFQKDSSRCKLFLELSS
row,SMILES,activation
1,CCOC(=O)N1CCN(C(=O)c2ccccc2SCC(=O)NCC2CCCCC2)CC1,2.29%
2,CCCN1CNC(=S)N(CCc2ccccc2)C1,4.93%
3,CC(Oc1ccc(Cl)cc1)C(=O)OCC(=O)Nc1ncc(Cl)cc1Cl (stereo not given),74.1% (active)
4,O=S(=O)(NCCc1ccccn1)c1cc(Cl)cc(Cl)c1O,3.97%
5,O=C(NCC(c1ccco1)N1CCc2ccccc2C1)c1ccccc1Cl (stereo not given),12.4%
6,C=CCNC(=O)COc1coc(CN2CCN(Cc3ccccc3)CC2)cc1=O,2.55%
7,NC(=O)c1cc(-c2cccnc2)nc2ccc(Br)cc12,0.6%
8,COc1ccc(S(=O)(=O)N2CCN(C(C)C(=O)Nc3ccc(C(C)C)cc3)CC2)cc1 (stereo not given),0.11%
9,OC(CNCCc1ccc(Cl)cc1Cl)COc1ccccc1 (stereo not given),86% (active)
10,CCn1nccc1C(=O)Nc1ccc(S(=O)(=O)NC23CC4CC(CC(C4)C2)C3)cc1,42.5% (active)
11,CC1(C)CC(=O)C=C(c2ccccc2CO)C1=O,0.98%
12,C#CCOc1ccc(/C=C2/C(=O)NN(c3ccccc3)C2=O)cc1OC,52.3% (active)
13,CCCCCCCCCCOC(=O)Cn1c(COc2ccc(C)cc2)[n+](C)c2ccccc21,74.1% (active)
14,O=C1C=C(c2ccc(Cl)cc2)C(=O)N1Nc1ccccc1,58.9% (active)
15,N#Cc1cccc(C(=O)NCC2CCN(C(=O)C(=O)c3cc4ccccc4o3)CC2)c1,2.73%
16,Cc1cccc(C)c1-n1c(C)cc(/C=C2\C(=O)NN(c3ccccc3)C2=O)c1C,38.3% (active)
17,CC(C)c1c(C(=O)N/N=C/c2ccccc2C(=O)O)nnn1-c1nonc1N,2.66%
18,O=C(/C=C/[C@H]1O[C@@H](n2cnc3c(NC(=O)c4ccccc4)ncnc32)[C@H](O)[C@@H]1O)NCc1ccccc1,54.8% (active)
19,CCOC(=O)N(C)c1c(CC)nc2c(OCc3ccccc3C(=O)OC)cccn12,0.97%
20,CSc1ccc(CCNC(=O)CS(=O)(=O)Cc2nc(-c3ccccc3F)oc2C)cc1,2.41%
21,COc1ccccc1-c1ccc([C@@H]2C[C@H]3[C@H](CON3C)CN2S(=O)(=O)c2cc(Cl)cc(Cl)c2)cc1,0.17%
22,COC(=O)c1ccccc1NC(=O)CN(Cc1ccc(Cl)cc1)S(C)(=O)=O,8.09%
23,O=C(CN(c1cccc(Cl)c1)S(=O)(=O)c1ccccc1)NN=C1CCCC1,-0.99%

row,SMILES,activation
1,CCC1CCCCN1C(=S)NC(=O)c1ccco1 (stereo not given),4.61%
2,Cc1ccc(Cl)c(OCC(=O)N2CCc3ccccc3C2)c1,0.5%
3,COc1ccc(Nc2ncc(F)c(N3CCOCC3)n2)cc1,6.99%
4,C[C@@H](CN1C2=NC[C@@H](Cc3ccccc3)N2C[C@H]1Cc1ccc(O)cc1)NC(=O)CCC1CCCCC1,-0.01%
5,CC(C)(C)C(c1nc2ccccc2[nH]1)n1c(Cc2csc3ccccc23)nc2ccccc21 (stereo not given),0.77%
6,O=C(Nc1ccc(S(=O)(=O)Nc2ncccn2)cc1)C12CC3CC(CC(C3)C1)C2,0.17%
7,COc1cccc(N(CC(=O)N2CCc3ccccc3C2)S(C)(=O)=O)c1,47.3% (active)
8,N#CNC1=NCN(CCc2ccccc2)CN1,63.9% (active)
9,COc1ccc(SSc2ccc(OC)cc2C(=O)O)c(C(=O)O)c1,3.23%
10,Cc1cccc(N(C(=O)c2ccc(CN3CCOCC3)o2)C(C(=O)NC2CCCCC2)c2ccc(F)cc2)c1 (stereo not given),0.09%
11,CN1CCCCC(NC(=O)C(C)(C)C)C1=O (stereo not given),3.02%
12,Cc1ccc(CNC(=O)Cn2cnc(S(=O)(=O)N3CCCCC3)c2)o1,1.59%
13,O=C1CCCC(O)=C1C=NCCc1ccccc1,60.6% (active)
14,Oc1ccc2ccc3cccc[n+]3c2c1,152% (active)
15,Oc1ccccc1CNc1ncc(Br)cc1Br,4.29%
16,Cc1cc(=O)oc2c(C)c(OCC(=O)NCCc3ccc(S(N)(=O)=O)cc3)ccc12,0.73%
17,COC(=O)Nc1nc2ccc(C(=O)C3CC3)cc2[nH]1,0.33%
18,O=C(C(=O)N1CCC(CNS(=O)(=O)Cc2ccccc2)CC1)c1cc2ccccc2o1,3.18%
19,COc1ccc(CCNCc2c(-c3ccccc3)n(C)c3ccccc23)cc1,37.6% (active)
20,CCCCCCc1cc2cc(-c3nnc(-c4cccc(OC)c4)o3)c(=O)oc2cc1O,16.7%
21,COc1ccc(CNS(=O)(=O)c2cc(Br)ccc2Br)cc1,3.49%
22,C[C@@H]1CN([C@H](C)CO)C(=O)CCCn2cc(nn2)CO[C@H]1CN(C)C(=O)Nc1ccc(N2CCCCC2)cc1,0.76%
23,Cn1c(=O)c2c(nc(SCCNS(=O)(=O)c3ccccc3)n2C)n(C)c1=O,1.23%

row,SMILES,activation
1,Cc1onc(-c2ccccc2)c1C(=O)N1CCN(S(=O)(=O)c2ccccc2C(F)(F)F)CC1,0.73%
2,COc1ccc2c(c1)SC(C)CC2=O (stereo not given),5.89%
3,O=C(C(=O)N1CCN(c2ccccc2)CC1)c1ccc2c(c1)OCO2,-0.35%
4,OC(CCl)CCl,4.28%
5,CC1(c2ccc(Cl)cc2)NC(=O)N(CC(=O)c2ccc3c(c2)OCO3)C1=O (stereo not given),48.4% (active)
6,N#CCSc1ccccc1NC(=O)CN1C(=O)NC(CCc2ccccc2)C1=O (stereo not given),4.54%
7,CN(c1ccccc1)S(=O)(=O)c1ccc(C(=O)NCc2cccnc2)cc1,3.27%
8,C[C@H](CO)N1C[C@H](C)[C@@H](CN(C)C(=O)Nc2ccccc2F)OCc2cn(nn2)CCCC1=O,0.9%
9,O=C1CCN(C(=O)Nc2ccccc2)N1,3.7%
10,Cc1cc(OC(=O)NCCc2ccc(F)cc2)ccc1F,3.75%
11,COc1ccc(NC(=O)C2C3CCC(O3)C2C(=O)O)cc1OC (stereo not given),2.71%
12,CC(C)CC(=O)NC(=S)NNC(=O)c1cccc([N+](=O)[O-])c1,20.7%
13,Cc1cc2nc3c(=O)[nH]c(=O)nc-3n(C[C@H](O)[C@H](O)[C@H](O)CO)c2cc1C,45.3% (active)
14,Nc1c(C(=O)Nc2ccc3c(c2)OCCO3)nnn1Cc1ccccc1,0.57%
15,CCCCn1c(-c2cccc(C)c2)nc2cc3[nH]c(=O)c(C(C)C)nc3cc21,14.7%
16,CCCCOCC1CN(CCCC)S(=O)(=O)c2c(Oc3ccc(F)cc3)cccc2O1 (stereo not given),1.51%
17,CC(C)c1ccc(NC(=O)Cn2ncc3ccccc32)cc1,1.09%
18,O=C(CCC1CCCN(Cc2ccc(O)c(Cl)c2)C1)NCc1ccccc1F (stereo not given),5.41%
19,COc1ccc(C(C(O)C(=O)c2c[nH]c3ccccc23)N2CCN(c3ccccc3)CC2)cc1 (stereo not given),39.9% (active)
20,CCS(=O)(=O)N1CCN(C(=O)c2cccs2)CC1,3.03%
21,COC(=O)C1=C(C)N(Cc2ccccc2C(F)(F)F)C(=NCC2CC2)NC1c1cccc(Cl)c1 (stereo not given),26.6%
22,CCCCNS(=O)(=O)CCNCc1ccccc1OC,-1.08%
23,CC(C)[C@H](NC(=O)N1CCn2c1nc1ccccc12)C(=O)NCc1ccc2c(c1)OCO2,3.58%

row,SMILES,activation
1,CC1CN(S(=O)(=O)c2cccc(C(F)(F)F)c2)CN1C(=O)N1CCOCC1 (stereo not given),-1.03%
2,CC[C@H](C)[C@H]1CNC(=O)C(=O)N1CC1CCN(CCc2ccc(OC)c(OC)c2)CC1,-0.17%
3,Cc1ccc(C(=O)NC(C)c2ccccc2)cc1Br (stereo not given),-1.3%
4,O=C(COC(=O)c1ncc(Cl)c(Cl)c1Cl)NNC(=O)c1ccccc1,4.83%
5,Fc1ccccc1CNC(=S)Nc1ccc(Cl)cc1,5.04%
6,CN1C(=O)c2cccc3c(N)ccc(c23)C1=O,119% (active)
7,CCOc1ccc(OCCSc2nc3ccccc3n2CC(=O)O)cc1,3.64%
8,COC(=O)[C@]12C[C@H](CC(=O)NCCC(C)C)C(=O)N(CCc3ccc(OC)c(OC)c3)C1=C[C@H](C(C)(C)C)O[C@@H]2C,-1.91%
9,COc1ccc(C(=O)CN2C(=O)NC(C)(c3ccc(C)cc3)C2=O)cc1OC (stereo not given),59.9% (active)
10,COc1ccc(OC)c(NC(=S)N2CCc3ccccc3C2)c1,69.4% (active)
11,CCN(CC)CCN(C(=O)c1ccc(N2C(=O)CCC2=O)cc1)c1nc2cc3c(cc2s1)OCO3,2.36%
12,CN(C)C(CNC(=O)c1cccc(S(=O)(=O)Nc2ccc(Br)cc2)c1)c1ccco1 (stereo not given),16.7%
13,COc1ccc(-c2ccccc2C2Cc3nnccc3CN2C(=O)Nc2ccccc2)cc1 (stereo not given),-0.83%
14,CCC(=O)Nc1nnc(S(=O)(=O)N2CCCc3ccccc32)s1,0.28%
15,CCC(C(=O)Nc1ccc(C(C)C)cc1)c1ccccc1 (stereo not given),95.2% (active)
16,COC(=O)Cc1nnn2c1[C@H](C)[C@@H](OC)c1cc(Br)ccc1-2,0.26%
17,CC(Oc1ccc(Cl)cc1)C(=O)Nc1ncccn1 (stereo not given),-0.09%
18,COc1cc(OC)cc(C(=O)NC(C(=O)N2CCC2)C(C)C)c1 (stereo not given),0.84%
19,O=S(=O)(c1cccs1)N1CCc2ccccc2C1,13%
20,CCOc1ccc(/C=C(/NC(=O)c2ccccc2)C(=O)NCCC(=O)O)cc1,5.67%
21,CC1(C(=O)OCC(=O)Nc2ncc(Cl)cc2Cl)CC1(Cl)Cl (stereo not given),-0.29%
